Data reported in ChEMBL document CHEMBL1155008, “Brassinosteroids: synthesis and activity of some fluoro analogues” (J Med Chem, 2008).
pIC50: −log10 of the molar value.

What was measured:
Phaseolus vulgaris = assay: Phyto activity in Phaseolus vulgaris cv. Pinto assessed as prolongation of the second internode after 5 days by brassinolide-type activity assay; format: functional
Method in brief: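 Bean seedlings germinated 2 days, grown in perlite with diluted Hoagland solution (pH 5.7) at 25-27 °C under 16/8 h light. Seven-day-old plants with 2 mm second internodes received compound in 5 µL lanolin at the bract scar; controls got lanolin alone. ≥7 plants per experiment, ≥3 repeats. Internode length measured after 5 days, difference from control.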

RPMI-8226 = assay: Cytotoxicity against human RPMI 8226 cells assessed as cell survival after 72 hrs by calcein-AM assay; format: functional, cell-based; details: RPMI-8226, 72 h
Method in brief: (§1)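 Cells grown in DMEM with 10% fetal calf serum, 4 mM glutamine, penicillin/streptomycin, 37 °C, 5% CO2. Seeded at about 1.25 × 10^5 cells/mL and stabilised 3 h. Six 4-fold dilutions added from DMSO stocks, highest usually 50 µM, DMSO ≤0.6% final. After 72 h, calcein AM for 1 h, fluorescence read. Triplicates, ≥3 repeats; IC50 from dose-response curves.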

MCF7 = assay: Cytotoxicity against human MCF7 cells assessed as cell survival after 72 hrs by calcein-AM assay; format: functional, cell-based; details: MCF7, 72 h; method in brief: as §1
CCRF-CEM = assay: Cytotoxicity against human CEM cells assessed as cell survival after 72 hrs by calcein-AM assay; format: functional, cell-based; method in brief: as §1
BJ = assay: Cytotoxicity against human BJ cells assessed as cell survival after 72 hrs by calcein-AM assay; format: cell-based; method in brief: as §1

In the case of `CC(=O)O[C@H]1CC[C@H]2[C@@H]3CC(=O)[C@@]4(F)C[C@H](O)CC[C@]4(C)[C@H]3CC[C@]12C`, the Activity (Phaseolus vulgaris) was 21.4 mm, the pIC50 (RPMI-8226) was under 4.30 and the pIC50 (MCF7) was under 4.30. It also gave a pIC50 (CCRF-CEM) of under 4.30 and a pIC50 (BJ) of under 4.30.

With `C[C@]12CC[C@H]3[C@@H](CC(=O)[C@@]4(F)C[C@H](O)CC[C@]34C)[C@@H]1CC[C@@H]2O` the Activity (Phaseolus vulgaris) was 43.4 mm, the pIC50 (RPMI-8226) was under 4.30 and the pIC50 (MCF7) was under 4.30. The pIC50 (CCRF-CEM) was under 4.30 and the pIC50 (BJ) was under 4.30.

For `CC(=O)O[C@H]1CC[C@H]2[C@@H]3CC(=O)[C@@]4(F)C[C@H](F)CC[C@]4(C)[C@H]3CC[C@]12C`, the Activity (Phaseolus vulgaris) was 19.8 mm, the pIC50 (RPMI-8226) was under 4.30 and the pIC50 (MCF7) was under 4.30. For the same compound, the pIC50 (CCRF-CEM) was 4.37 and the pIC50 (BJ) was under 4.30.

Work on `C[C@]12CC[C@H]3[C@@H](CC(=O)[C@@]4(F)C[C@H](F)CC[C@]34C)[C@@H]1CC[C@@H]2O` yielded an Activity (Phaseolus vulgaris) of 18.4 mm, a pIC50 (RPMI-8226) of under 4.30 and a pIC50 (MCF7) of under 4.30. The pIC50 (CCRF-CEM) was under 4.30 and the pIC50 (BJ) was under 4.30.

`CC(C)[C@@H](C)[C@@H](O)[C@H](O)[C@@H](C)[C@H]1CC[C@H]2[C@@H]3CC(=O)[C@H]4C[C@H](F)CC[C@]4(C)[C@H]3CC[C@]12C` showed an Activity (Phaseolus vulgaris) of 13.2 mm, a pIC50 (RPMI-8226) of 4.63 and a pIC50 (MCF7) of 4.59. It also gave a pIC50 (CCRF-CEM) of 4.86 and a pIC50 (BJ) of 4.34.

For `C[C@]12CC[C@H]3[C@@H](CC(=O)[C@@]4(F)C[C@@H](O)CC[C@]34C)[C@@H]1CC[C@@H]2O`, the Activity (Phaseolus vulgaris) was 16.9 mm, the pIC50 (RPMI-8226) was under 4.30 and the pIC50 (MCF7) was under 4.30. It also gave a pIC50 (CCRF-CEM) of under 4.30 and a pIC50 (BJ) of under 4.30.

Compound `C[C@]12CC[C@@H](F)C[C@@H]1C(=O)C[C@@H]1[C@@H]2CC[C@]2(C)C(=O)CC[C@@H]12` has an Activity (Phaseolus vulgaris) of 14.9 mm, a pIC50 (RPMI-8226) of under 4.30 and a pIC50 (MCF7) of under 4.30. For the same compound, the pIC50 (CCRF-CEM) was under 4.30 and the pIC50 (BJ) was under 4.30.

For `C[C@]12CC[C@H](O)C[C@@H]1C(=O)C[C@@H]1[C@@H]2CC[C@]2(C)[C@@H](OC(=O)c3ccccc3)CC[C@@H]12`, the Activity (Phaseolus vulgaris) was 3.8 mm, the pIC50 (RPMI-8226) was under 4.30 and the pIC50 (MCF7) was under 4.30. It also gave a pIC50 (CCRF-CEM) of under 4.30 and a pIC50 (BJ) of under 4.30.

For `CC(C)[C@@H](C)[C@H](O)[C@@H](O)[C@@H](C)[C@H]1CC[C@H]2[C@@H]3CC(=O)[C@H]4C[C@H](F)CC[C@]4(C)[C@H]3CC[C@]12C`, the Activity (Phaseolus vulgaris) was 13.2 mm, the pIC50 (RPMI-8226) was 4.63 and the pIC50 (MCF7) was 4.59. For the same compound, the pIC50 (CCRF-CEM) was 4.86 and the pIC50 (BJ) was 4.34.

Compound `CC(=O)O[C@H]1CC[C@H]2[C@@H]3CC(=O)[C@@]4(F)C[C@H](O)[C@H](O)C[C@]4(C)[C@H]3CC[C@]12C` has an Activity (Phaseolus vulgaris) of 12.3 mm, a pIC50 (RPMI-8226) of under 4.30 and a pIC50 (MCF7) of under 4.30. For the same compound, the pIC50 (CCRF-CEM) was under 4.30 and the pIC50 (BJ) was under 4.30.

For `CC(=O)O[C@H]1CC[C@H]2[C@@H]3CC(=O)[C@@]4(F)C[C@@H](O)[C@@H](O)C[C@]4(C)[C@H]3CC[C@]12C`, the Activity (Phaseolus vulgaris) was 21.4 mm, the pIC50 (RPMI-8226) was under 4.30 and the pIC50 (MCF7) was under 4.30. For the same compound, the pIC50 (CCRF-CEM) was under 4.30 and the pIC50 (BJ) was under 4.30.

Work on `C[C@]12CC[C@@H](F)C[C@@H]1C(=O)C[C@@H]1[C@@H]2CC[C@]2(C)[C@@H](OC(=O)c3ccccc3)CC[C@@H]12` yielded an Activity (Phaseolus vulgaris) of 0.8 mm, a pIC50 (RPMI-8226) of under 4.30 and a pIC50 (MCF7) of under 4.30. It also gave a pIC50 (CCRF-CEM) of under 4.30 and a pIC50 (BJ) of under 4.30.

With `CC(C)[C@@H](C)/C=C/[C@@H](C)[C@H]1CC[C@H]2[C@@H]3CC(=O)[C@H]4C[C@H](F)CC[C@]4(C)[C@H]3CC[C@]12C` the Activity (Phaseolus vulgaris) was 9.9 mm, the pIC50 (RPMI-8226) was under 4.30 and the pIC50 (MCF7) was under 4.30. It also gave a pIC50 (CCRF-CEM) of under 4.30 and a pIC50 (BJ) of under 4.30.

In the case of `CC[C@@H](C(C)C)[C@@H](O)[C@H](O)[C@@H](C)[C@H]1CC[C@H]2[C@@H]3CC(=O)[C@H]4C[C@H](O)[C@H](O)C[C@]4(C)[C@H]3CC[C@]12C`, the pIC50 (RPMI-8226) was 4.59, the pIC50 (MCF7) was under 4.30 and the pIC50 (BJ) was under 4.30.

Compound `C[C@]12CC[C@H]3[C@@H](CC(=O)[C@@]4(F)CC=CC[C@]34C)[C@@H]1CC[C@@H]2O` has an Activity (Phaseolus vulgaris) of 13.6 mm, a pIC50 (RPMI-8226) of under 4.30 and a pIC50 (MCF7) of under 4.30. The pIC50 (CCRF-CEM) was under 4.30 and the pIC50 (BJ) was under 4.30.

With `C[C@]12CC[C@H]3[C@@H](CC(=O)[C@@]4(F)C[C@@H](O)[C@@H](O)C[C@]34C)[C@@H]1CC[C@@H]2O` the Activity (Phaseolus vulgaris) was 21.8 mm, the pIC50 (RPMI-8226) was 4.34 and the pIC50 (MCF7) was under 4.30. The pIC50 (CCRF-CEM) was under 4.30 and the pIC50 (BJ) was under 4.30.

Compound `CC(=O)O[C@H]1CC[C@H]2[C@@H]3CC(=O)[C@@]4(F)C[C@@H](O)CC[C@]4(C)[C@H]3CC[C@]12C` has an Activity (Phaseolus vulgaris) of 17.1 mm, a pIC50 (RPMI-8226) of under 4.30 and a pIC50 (MCF7) of under 4.30. For the same compound, the pIC50 (CCRF-CEM) was under 4.30 and the pIC50 (BJ) was under 4.30.

`C[C@]12CC[C@H]3[C@@H](CC(=O)[C@@]4(F)C[C@H](O)[C@H](O)C[C@]34C)[C@@H]1CC[C@@H]2O` showed an Activity (Phaseolus vulgaris) of 19.5 mm, a pIC50 (RPMI-8226) of under 4.30 and a pIC50 (MCF7) of under 4.30. For the same compound, the pIC50 (CCRF-CEM) was under 4.30 and the pIC50 (BJ) was under 4.30.

In the case of `C[C@]12CC[C@@H](F)C[C@@H]1C(=O)C[C@@H]1[C@@H]2CC[C@]2(C)[C@@H](O)CC[C@@H]12`, the Activity (Phaseolus vulgaris) was 5.9 mm, the pIC50 (RPMI-8226) was under 4.30 and the pIC50 (MCF7) was under 4.30. For the same compound, the pIC50 (CCRF-CEM) was under 4.30 and the pIC50 (BJ) was under 4.30.

Work on `CC(=O)O[C@H]1CC[C@H]2[C@@H]3CC(=O)[C@@]4(F)CC=CC[C@]4(C)[C@H]3CC[C@]12C` yielded an Activity (Phaseolus vulgaris) of 21.8 mm, a pIC50 (RPMI-8226) of under 4.30 and a pIC50 (MCF7) of under 4.30. For the same compound, the pIC50 (CCRF-CEM) was under 4.30 and the pIC50 (BJ) was under 4.30.

With `CC(C)[C@@H](C)/C=C/[C@@H](C)[C@H]1CC[C@H]2[C@@H]3CC(=O)[C@H]4C[C@@H](O)CC[C@]4(C)[C@H]3CC[C@]12C` the Activity (Phaseolus vulgaris) was 9.4 mm, the pIC50 (RPMI-8226) was 4.57 and the pIC50 (MCF7) was 4.39. For the same compound, the pIC50 (CCRF-CEM) was 4.58 and the pIC50 (BJ) was 4.38.
